Test results as given in ChEMBL document CHEMBL1777749, “4-Aminothiazolyl analogs of GE2270 A: design, synthesis and evaluation of imidazole analogs” (2011).
Converted amounts (≈) assume the structure as drawn.

Tests used:
Assay type in all cases: functional
Enterococcus faecalis = assay: Antimicrobial activity against Enterococcus faecalis ATCC 29212 by CLSI method
Streptococcus pyogenes = assay: Antimicrobial activity against Streptococcus pyogenes ATCC BAA-595 by CLSI method
Enterococcus faecium = assay: Antimicrobial activity against Enterococcus faecium 7130724 by CLSI method
Escherichia coli = assay: Inhibition of protein synthesis in Escherichia coli S30 extract at 2 uM by luciferase assay relative to control
Staphylococcus aureus = assay: Antimicrobial activity against methicillin-resistant Staphylococcus aureus clinical isolate obtained from pharyngeal smear by CLSI method
Procedure, shortened: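 MIC by dilution susceptibility testing per CLSI M07-A8, for bacteria that grow aerobically. Strain: MRSA clinical isolate AKH Vienna A4.018, from a pharyngeal smear. Tested compounds were >95% pure by LCUV, LCMS and ¹H NMR.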

SMILES: CNC(=O)C[C@@H]1NC(=O)c2csc(n2)-c2ccc(-c3nc(-n4cnc(C(=O)O)c4)cs3)nc2-c2csc(n2)-c2csc(n2)[C@H]([C@@H](O)c2ccccc2)NC(=O)CNC(=O)c2nc(sc2COC)[C@H](C(C)C)NC(=O)c2nc1sc2C
- MIC (Enterococcus faecalis): 4 µg/mL (≈ 3.36 µM)
- MIC (Streptococcus pyogenes): > 32 µg/mL
- MIC (Enterococcus faecium): > 32 µg/mL
- inhibition at 2 µM (Escherichia coli): 0%
- MIC (Staphylococcus aureus): 4 µg/mL (≈ 3.36 µM)

SMILES: CNC(=O)C[C@@H]1NC(=O)c2csc(n2)-c2ccc(-c3nc(-n4cnc(C(=O)N5CCC[C@H]5C(=O)O)c4)cs3)nc2-c2csc(n2)-c2csc(n2)[C@H]([C@@H](O)c2ccccc2)NC(=O)CNC(=O)c2nc(sc2COC)[C@H](C(C)C)NC(=O)c2nc1sc2C
- MIC (Enterococcus faecalis): 8 µg/mL (≈ 6.21 µM)
- MIC (Streptococcus pyogenes): > 32 µg/mL
- MIC (Enterococcus faecium): > 32 µg/mL
- inhibition at 2 µM (Escherichia coli): 53%
- MIC (Staphylococcus aureus): 8 µg/mL (≈ 6.21 µM)

SMILES: CNC(=O)C[C@@H]1NC(=O)c2csc(n2)-c2ccc(-c3nc(C4=N[C@H](C(=O)N5CCC[C@H]5C(N)=O)CO4)cs3)nc2-c2csc(n2)-c2csc(n2)[C@H]([C@@H](O)c2ccccc2)NC(=O)CNC(=O)c2nc(sc2COC)[C@H](C(C)C)NC(=O)c2nc1sc2C
- MIC (Enterococcus faecalis): 0.5 µg/mL (≈ 0.387 µM)
- MIC (Streptococcus pyogenes): 1 µg/mL (≈ 0.775 µM)
- MIC (Enterococcus faecium): 0.25 µg/mL (≈ 0.194 µM)
- inhibition at 2 µM (Escherichia coli): 61%
- MIC (Staphylococcus aureus): 0.25 µg/mL (≈ 0.194 µM)

SMILES: CNC(=O)C[C@@H]1NC(=O)c2csc(n2)-c2ccc(-c3nc(-n4cnc(C(=O)NCC(=O)O)c4)cs3)nc2-c2csc(n2)-c2csc(n2)[C@H]([C@@H](O)c2ccccc2)NC(=O)CNC(=O)c2nc(sc2COC)[C@H](C(C)C)NC(=O)c2nc1sc2C
- MIC (Enterococcus faecalis): 8 µg/mL (≈ 6.41 µM)
- MIC (Streptococcus pyogenes): > 32 µg/mL
- MIC (Enterococcus faecium): 32 µg/mL (≈ 25.6 µM)
- inhibition at 2 µM (Escherichia coli): 64%
- MIC (Staphylococcus aureus): 4 µg/mL (≈ 3.2 µM)
